# Screens as filed in PubChem BioAssay.
# STEP inh = blocks human striatal-enriched tyrosine phosphatase; AID 588621; recombinant STEP, OMFP fluorogenic substrate, fluorescence; inhibition, % at 20 µM; P54829; 360,000 tested, 0.25% active;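 active means inhibition at 20 µM, scaled per plate between control wells, above about 37%, limit read from the data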
# Target sequence (P54829 whole entry, looked up): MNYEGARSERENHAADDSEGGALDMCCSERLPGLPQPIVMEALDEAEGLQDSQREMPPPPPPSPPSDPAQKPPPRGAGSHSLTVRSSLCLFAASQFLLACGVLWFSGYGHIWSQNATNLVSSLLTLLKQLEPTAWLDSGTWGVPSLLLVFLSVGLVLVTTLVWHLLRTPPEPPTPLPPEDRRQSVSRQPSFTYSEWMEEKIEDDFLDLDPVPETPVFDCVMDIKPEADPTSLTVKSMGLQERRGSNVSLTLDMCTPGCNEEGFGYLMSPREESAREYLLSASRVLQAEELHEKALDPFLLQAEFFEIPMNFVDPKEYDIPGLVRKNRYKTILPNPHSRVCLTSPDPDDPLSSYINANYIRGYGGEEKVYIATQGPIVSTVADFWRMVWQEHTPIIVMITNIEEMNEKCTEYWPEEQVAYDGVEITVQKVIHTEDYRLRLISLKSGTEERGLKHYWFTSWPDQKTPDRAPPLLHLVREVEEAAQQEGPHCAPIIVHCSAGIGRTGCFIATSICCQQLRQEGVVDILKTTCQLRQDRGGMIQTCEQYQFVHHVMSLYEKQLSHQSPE
#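 Material: STEP (striatal-enriched tyrosine phosphatase) enzyme, cell-free | Medium: 50 mM Bis-Tris pH 6.0 with 2.5 mM DTT and 0.005% Tween 20 | Read-out: Percent inhibition scaled to no-enzyme and uninhibited-enzyme controls, plate-pattern corrected | Signal: Fluorescence read at 480 nm ex / 540 nm em | Times: 20 min reaction, room temperature, in the dark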
# DNMT1 block = blocks human DNA methyltransferase DNMT1 | P26358 | DNMT1 molecular beacon, Hinp1I cleavage, fluorescence | inhibition (reported as % activation of signal), % at 10 µM | 360,000 tested, 0.83% active | AID 588458; in the data active means inhibition above about 50%
# LMPTP inh = blocks human LMPTP phosphatase | recombinant LMPTP-A, OMFP fluorogenic substrate, fluorescence intensity | inhibition, % at 20 µM | 360,000 tested, 0.22% active | AID 651560;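 active means compounds that cut the enzyme signal by at least half of the control window in the single-dose screen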
#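 test system = LMPTP-A | amount = 0.625 nM LMPTP-A final | reagent = fluorogenic phosphatase substrate OMFP at 400 µM final | incubation = 50 min at room temperature | benchmarks = no-enzyme low control, uninhibited high control | medium = Bis-Tris pH 6.0, DTT, detergent | signal = fluorescence intensity of OMFP turnover product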
# Scp1 inh = blocks human Scp-1 phosphatase activity. Q9GZU7. Recombinant Scp1, phosphopeptide, malachite green phosphate absorbance. inhibition, % at 20 µM. 340,000 tested, 0.88% active;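 active means inhibition above about 50% at 20 µM, limit read from the data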
#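 Material: truncated SCP-1 phosphatase (76-261aa) / Buffer or medium: 50 mM Tris acetate pH 5.5, 0.005% Tween-20, 10 mM MgCl2 / Compound dosing: one concentration, 20 µM, with 1.0% DMSO / Incubation: 45 min room-temperature reaction, 5 min colour, 30 min stabiliser / Detection: colorimetric free-phosphate detection, absorbance 630 nm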
# SUMO1 PPI mod = alters human SUMO1 binding to SIM partners; P63165; SUMO1 binding to a labelled peptide, TR-FRET, 1 h; inhibition, % at 20 µM; 360,000 tested, 0.33% active; in the data active means inhibition above about 37%
# Target sequence (P63165 whole entry, looked up): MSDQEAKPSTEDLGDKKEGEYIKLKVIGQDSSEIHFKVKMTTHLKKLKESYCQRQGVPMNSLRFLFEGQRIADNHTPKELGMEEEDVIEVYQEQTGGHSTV
# Scp1 confirm = Scp-1 (human) inhibition, single-dose confirmed. recombinant SCP-1 catalytic domain, phosphate release, malachite green absorbance. AID 540281. 2,500 tested, 61% active. shares compounds with Scp1 inh. inhibition, % at 20 µM
# MG interference = counter-screen for Scp-1 inhibitors: colorimetric interference; Colorimetric interference counterscreen, malachite green absorbance 630 nm; shares compounds with Scp1 inh; 2,500 tested, under 10 active; apparent inhibition (interference), % at 20 µM;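 further: compounds added after enzyme reaction finished so only phosphate colour detection is probed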
# Scp-1 Tm shift = binds human Scp-1, shifting its melting temperature | shares compounds with Scp1 inh | Recombinant SCP1, Sypro Orange thermal shift Tm | thermal shift relative to vanadate control, % at 40 µM | 1,500 tested, 25% active | AID 540329;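 active means substances whose mean melting-temperature shift, as a percentage of the reference inhibitor's shift, reaches about 5.3%, limit read from the data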
# Hits are given with their value; 0 = inactive; - = no result given; ! = repeats disagree. Compounds with a hit are over-represented: about 1.7% of the library has one in this group of screens.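 How the source made its calls, unless noted: active means inhibition of at least 30% at 20 µM; inactive means the rest.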
SMILES,STEP inh,DNMT1 block,LMPTP inh,Scp1 inh,SUMO1 PPI mod,others
CC1=C(C)CN2CC(C#N)=C(N)C2C1 (stereo unspecified),0,0,0,-,0,
COC(=O)C(O)(c1c(C)[nH]n(-c2ccccc2)c1=O)C(F)(F)F (stereo unspecified),0,0,0,0,0,
C[C@H]1OC[C@@H](C[N+](C)(C)C)O1,0,0,0,101,0,
O=C1NC(=O)N(Cc2ccco2)C(=O)/C1=C/c1ccc(-c2cccc([N+](=O)[O-])c2)o1,0,98,0,82,38,
O=c1[nH]c2ccccc2n1C1CCN(C(CCc2ccccc2)c2nnnn2-c2ccc3c(c2)OCCO3)CC1 (stereo unspecified),0,0,0,-,0,
CC(C)OC(=O)c1c(N)n(CC2CCCO2)c2nc3ccccc3nc12 (stereo unspecified),0,0,0,0,42,
C[C@H]1CN([C@@H](C)CO)C(=O)CCCn2nncc2CO[C@@H]1CN(C)C(=O)Oc1ccccc1,0,0,0,-,0,
O=C1c2ccccc2-n2nnc(-c3ccccc3)c2C2c3cc(Br)ccc3CCN12 (stereo unspecified),0,0,0,-,0,
CC[n+]1c(/C=C/C=C/c2ccc(N(C)C)cc2)sc2ccccc21,0,0,90,0,0,
O=C1NC(=O)N(Cc2ccco2)C(=O)/C1=C\c1cccn1CCOc1ccc(Cl)cc1,0,59,0,0,0,
CC(C)COC(=O)c1ccccc1C(=O)OCC(C)C,0,0,0,0,0,
O=C1NC(=O)N(Cc2ccc(F)cc2)C(=O)/C1=C\c1ccc([N+](=O)[O-])s1,0,0,0,0,58,
CN(C)[C@@H]1C(=O)C(C(N)=O)=C(O)[C@@]2(O)C(=O)C3=C(O)c4c(O)cccc4[C@@](C)(O)[C@H]3[C@H](O)[C@@H]12,0,97,66,65,70,
CN(C)[C@@H]1C(=O)C(C(N)=O)=C(O)[C@@]2(O)C(=O)C3=C(O)c4c(O)cccc4[C@@](C)(O)C3C[C@@H]12 (stereo partly specified),0,84,0,0,37,
Cc1sc2ccccc2c1CC1=NCCN1,0,0,0,0,0,
NC(N)=Nc1ccc2[nH]c3c(c2c1)C[C@@]1(O)[C@H]2Cc4ccc(O)c5c4[C@@]1(CCN2CC1CC1)[C@H]3O5,0,0,0,99,0,
COc1ccc(N2C(=O)NC(=O)/C(=C/c3ccc([N+](=O)[O-])s3)C2=O)cc1,0,0,0,0,38,
COC(=O)C1=C(c2ccc(OCc3ccccc3)cc2)C[C@@H]2CC[C@H]1N2C(=O)NCCc1ccc(F)cc1,0,0,0,-,0,
COC(=O)[C@@]1(Sc2ccc(C)cc2)CC(=O)N(P(=O)(OC)OC)[C@@H]1c1ccccc1,-,-,0,-,0,
CCOC(=O)c1cc2c(cn1)[C@@H](CCO)NC2,0,0,0,0,0,
O=C(Cc1cc(=O)oc2cc(O)ccc12)NN=Cc1ccc(N(CCCl)CCCl)cc1,0,0,0,0,92,
C[CH2][Hg][S]c1ccccc1C(=O)O,0,0,0,101,0,
CN(C)c1ccc(/C=C/c2cc[n+](C)c3ccccc23)cc1,0,0,55!,0,0,
CC(C)CCOC(=O)c1c(N)n(CC2CCCO2)c2nc3ccccc3nc12 (stereo unspecified),0,0,0,0,0,
O=C(Nc1ccc(C(=O)O)cc1)Oc1ccc(N(CCCl)CCCl)cc1,0,0,0,-,0,
SMILES,STEP inh,DNMT1 block,LMPTP inh,Scp1 inh,SUMO1 PPI mod,others
COc1ccc(N2C(=O)NC(=O)/C(=C\c3ccc([N+](=O)[O-])s3)C2=O)cc1,0,0,0,0,0,
CN(C)[C@@H]1C(=O)C(C(N)=O)=C(O)[C@@]2(O)C(=O)C3=C(O)c4c(O)ccc(Cl)c4[C@@](C)(O)[C@H]3C[C@@H]12,0,0,0,0,0,
CC(=O)c1ccc2c(c1)C1C(Cl)C(Sc3ccccc3[N+](=O)[O-])CC1C(C(=O)O)N2 (stereo unspecified),0,114,78,0,84,
Cc1cc(/C=C2/C(=O)NC(=O)N(Cc3ccco3)C2=O)c(C)n1-c1ccccc1,0,55,0,0,0,
O=C(O)c1cccc2c1NC(C(=O)O)C1CC(Sc3ccccc3[N+](=O)[O-])C(Cl)C21 (stereo unspecified),98,104,79,56,88,
CC1OC(C[N+](C)(C)C)CC1O (stereo unspecified),0,0,0,0,0,
C[C@@H]1CN([C@H](C)CO)C(=O)CCCn2nncc2CO[C@@H]1CN(C)C(=O)Oc1ccc2ccccc2c1,0,0,0,-,0,
CCOP(=O)(CCP(=O)(OCC)OCC)OCC.C[CH2][Sn]([Cl])([Cl])[CH2]C,0,0,0,0,0,
COc1ccc(C(=O)OCC2CN2c2cccc([N+](=O)[O-])c2)cc1 (stereo unspecified),-,-,0,-,0,
COc1ccc(CN2C(=O)NC(=O)/C(=C/c3ccc([N+](=O)[O-])s3)C2=O)cc1,0,51,0,0,65,
Cc1cccc(OCCn2cccc2/C=C2/C(=O)NC(=O)N(Cc3ccco3)C2=O)c1,0,60,0,0,0,
COc1cccc(N2C(=O)NC(=O)/C(=C/c3ccc([N+](=O)[O-])s3)C2=O)c1,0,0,0,0,47,
CCc1ccc(N2C(=O)NC(=O)/C(=C/c3cccn3CCOc3ccc(C)cc3)C2=O)cc1,0,0,0,0,0,
C[C@]12C[C@H](O)[C@@H](O)C[C@@H]1CC[C@@H]1[C@@H]2CC[C@]2(C)C(=O)CC[C@@H]12,0,0,0,-,0,
Nc1ccc(CC2=NCCN2)cc1,0,57,0,0,0,
C[N+]1(CC2COC(c3ccco3)O2)CCCCC1 (stereo unspecified),0,0,0,109,0,Scp1 confirm=84;MG interference=0;Scp-1 Tm shift=0
CN1C2CNC(=O)CC1C1CCC2C1 (stereo unspecified),0,0,0,-,0,
COc1cc(C(c2c(C)[nH]n(-c3ccccc3)c2=O)c2c(C)[nH]n(-c3ccccc3)c2=O)cc(OC)c1OC,0,0,0,0,54,
NC(=O)C1CCN(/C=C2\C(=O)NC(=O)N(Cc3ccco3)C2=O)CC1,0,52,0,69,0,
